Data set [1] in a line: Selectivity index, ratio of IC50 for human SAE cells lacking FASN expression to IC50 for human NCI-H1299 cells expressing FASN expression. A digest of the protocol:
(§1)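 Index is the SAEC IC50 divided by the IC50 in the FASN-expressing NSCLC line. IC50s came from MTS viability after 72 h exposure at 37 °C, 5% CO2, DMSO 0.1% v/v. Absorbance was read at 490 nm after 2 h. The fit was % viability against log concentration, with 4 technical repeats and 3 independent experiments. NSCLC lines were grown in RPMI/10% FBS; SAEC in BEGM.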

The test system of data set [2] is NCI-H1703. Briefly: Antiproliferative activity against human NCI-H1703 cells expressing FASN assessed as reduction in cell viability after 72 hrs by MTS assay. Type of data set: functional, cell-based. Particulars: NCI-H1703, 72 h. A digest of the protocol: (§2)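 ATCC-sourced cells. H1299, H1650, H1703 and PC-9 were grown in RPMI 1640 with 10% FBS. A549 was grown in high-glucose DMEM with 10% FBS and 1 mM pyruvate. SAEC was grown in BEGM. Cells were seeded at 3 × 10^3 per well (H1650 3.5 × 10^3) and left to attach overnight. Serial dilutions from DMSO stocks were added, 0.1% DMSO final, for 72 h at 37 °C, 5% CO2. Medium was replaced, MTS added, and A490 read after 2 h. IC50 was taken from % viability versus log concentration, 3 experiments.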
A general note: Tetrazolium assays rely on reduction of a dye to a coloured formazan, in cell work by metabolically active cells.

Data set [3] has as its target Fatty acid synthase (Homo sapiens) (UniProt P49327). The data set can be described thus: Inhibition of FASN in human PC9 cells harboring FASN expression and EGFR delE746-A750 mutant assessed as disruption of AKT/FASN positive feedback loop by measuring reduction in phosphorylated AKT expression at 1 uM after 48 hrs by Western immunoblot based densitometric assay relative to control. It counts as cell-based. The method in brief: (§3)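 PC-9 or H1703 cells were seeded at 8 × 10^5 per 100 mm dish and treated for 48 h at 1 or 5 µM (or 5, 50 and 100 µM). RIPA lysates were BCA-quantified and run on 8% SDS-PAGE, then transferred to PVDF. Blots were probed for FASN, AKT, phospho-AKT S473 and GAPDH and detected by ECL. Bands were quantified by densitometry and normalised to vehicle control.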
Background: Immunoblotting shows a protein as a band on a membrane.

For data set [4] the target is unchanged. Briefly: Inhibition of FASN in human PC9 cells harboring FASN expression and EGFR delE746-A750 mutant assessed as disruption of AKT/FASN positive feedback loop by measuring reduction in phosphorylated AKT expression at 5 uM after 48 hrs by Western immunoblot based densitometric assay relative to control. It counts as cell-based. The method in brief:
as §3

Data set [5] deals with PC-9. The data set can be described thus: Induction of apoptosis in human PC9 cells harboring FASN expression and EGFR delE746-A750 mutant assessed as increase in late apoptotic cells at 5 uM after 72 hrs by Annexin-V FITC/PI staining-based flow cytometry. Type of data set: functional, cell-based. (A flow cytometer gives signals particle by particle.)
The target in data set [6] is Fatty acid synthase (Homo sapiens) (UniProt P49327). The data set can be described thus: Inhibition of FASN in human NCI-H1703 cells expressing FASN assessed as disruption of AKT/FASN positive feedback loop by measuring decrease in FASN expression after 48 hrs by Western immunoblot assay. It counts as cell-based. A digest of the protocol: as §3
The subject of data set [7] is NCI-H1703. Briefly: Antiproliferative activity against human NCI-H1703 cells expressing FASN assessed as growth inhibition at 25 uM after 72 hrs by MTS assay relative to control. Particulars: NCI-H1703, 72 h. Type of data set: functional. The method in brief: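 H1703 cells were treated with a single 25 µM concentration for 72 h. Viability was measured by MTS at 490 nm, with 0.1% DMSO and media-only correction, relative to untreated control. Mean ± SD of n = 3 independent determinations, unpaired t test against control.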

A short description of data set [8]: Ratio of compound kinetic solubility to [1,1'-Biphenyl]-4,4'-diyl bis(3,4,5-trihydroxybenzoate)] kinetic solubility in universal buffer at pH 7.4 measured at 25 degC after 24 hrs by UV/Visible spectroscopic analysis. Type of data set: physicochemical. Particulars: pH 7.4, 24 h.
For data set [9], the system named is A549. The data set can be described thus: Antiproliferative activity against human A549 cells expressing FASN assessed as reduction in cell viability after 72 hrs by MTS assay. Type of data set: functional, cell-based. Particulars: A549, 72 h. A digest of the protocol:
as §2

The target in data set [10] is Fatty acid synthase (Homo sapiens) (UniProt P49327). Briefly: Inhibition of FASN in human PC9 cells harboring FASN expression and EGFR delE746-A750 mutant assessed as disruption of AKT/FASN positive feedback loop by measuring decrease in FASN expression at 1 uM after 48 hrs by Western immunoblot based densitometric assay relative to control. It counts as cell-based. The method in brief:
as §3

Data set [11] has the same target. Briefly: Inhibition of FASN in human NCI-H1703 cells expressing FASN assessed as disruption of AKT/FASN positive feedback loop by measuring decrease in AKT expression at 5 uM after 48 hrs by Western immunoblot based densitometric assay relative to control. Type of data set: cell-based. The method in brief: as §3
Data set [12] has the same target. The data set can be described thus: Inhibition of FASN in human PC9 cells harboring FASN expression and EGFR delE746-A750 mutant assessed as disruption of AKT/FASN positive feedback loop by measuring reduction in AKT expression at 5 uM after 48 hrs by Western immunoblot based densitometric assay relative to control. Type of data set: cell-based. A digest of the protocol: as §3

Data set [13] concerns PC-9. Briefly: Antiproliferative activity against human PC9 cells harboring FASN expression and EGFR delE746-A750 mutant assessed as cell viability at 2 uM after 72 hrs in presence of exogenous lipid concentrate by MTS assay. Type of data set: functional, cell-based. A digest of the protocol: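 Cells were treated as in the MTS viability assay. After 6 h, chemically defined lipid concentrate was added to 2% v/v final. Incubation continued for a further 72 h, then viability was read by MTS at 490 nm. Cells were treated at 2 µM (PC-9) or 1 µM (H1703). Mean ± SD, n = 3, compared with compound alone.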

A short description of data set [14]: Selectivity index, ratio of IC50 for human SAE cells lacking FASN expression to IC50 for human NCI-H1703 cells expressing FASN. The method in brief: as §1
Data set [15] addresses Fatty acid synthase (Homo sapiens) (UniProt P49327). Briefly: Inhibition of FASN in human NCI-H1703 cells expressing FASN assessed as disruption of AKT/FASN positive feedback loop by measuring decrease in FASN expression at 5 uM after 48 hrs by Western immunoblot based densitometric assay relative to control. Type of data set: cell-based. The method in brief: as §3
The target is the same in data set [16]. Briefly: Inhibition of FASN in human NCI-H1703 cells expressing FASN assessed as disruption of AKT/FASN positive feedback loop by measuring decrease in FASN expression at 1 uM after 48 hrs by Western immunoblot based densitometric assay relative to control. Type of data set: cell-based. A digest of the protocol: as §3
Data set [17] deals with NCI-H1299. The data set can be described thus: Antiproliferative activity against human NCI-H1299 cells expressing FASN assessed as reduction in cell viability after 72 hrs by MTS assay. It counts as functional, cell-based. Particulars: NCI-H1299, 72 h. A digest of the protocol: as §2
Data set [18] concerns the target Fatty acid synthase (Homo sapiens) (UniProt P49327). Briefly: Inhibition of FASN in human NCI-H1703 cells expressing FASN assessed as disruption of AKT/FASN positive feedback loop by measuring decrease in phosphorylated AKT expression at 1 uM after 48 hrs by Western immunoblot based densitometric assay relative to control. Type of data set: cell-based. The method in brief:
as §3

A short description of data set [19]: Selectivity index, ratio of IC50 for human SAE cells lacking FASN expression to IC50 for human A549 cells expressing FASN. A digest of the protocol: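 The ratio IC50(SAEC)/IC50(NSCLC line) was calculated from 72 h MTS viability IC50 values.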
For data set [20], the target named is Fatty acid synthase (Homo sapiens) (UniProt P49327). Briefly: Inhibition of FASN in human NCI-H1703 cells expressing FASN assessed as disruption of AKT/FASN positive feedback loop by measuring decrease in AKT expression at 1 uM after 48 hrs by Western immunoblot based densitometric assay relative to control. Type of data set: cell-based. The method in brief: as §3

The values that follow come from ChEMBL document CHEMBL4406830, “Galloyl esters of trans-stilbenes are inhibitors of FASN with anticancer activity on non-small cell lung cancer cells” (Eur J Med Chem, 2019).

By IC50 is commonly meant the midpoint of a concentration-inhibition curve. By inhibition is commonly meant the relative decrease from the control value, in per cent.

Structures are written as SMILES. Active and inactive are the calls of the source. No cut-off for these calls is given here.

Chain of Fatty acid synthase (Homo sapiens) (P49327 whole entry, looked up): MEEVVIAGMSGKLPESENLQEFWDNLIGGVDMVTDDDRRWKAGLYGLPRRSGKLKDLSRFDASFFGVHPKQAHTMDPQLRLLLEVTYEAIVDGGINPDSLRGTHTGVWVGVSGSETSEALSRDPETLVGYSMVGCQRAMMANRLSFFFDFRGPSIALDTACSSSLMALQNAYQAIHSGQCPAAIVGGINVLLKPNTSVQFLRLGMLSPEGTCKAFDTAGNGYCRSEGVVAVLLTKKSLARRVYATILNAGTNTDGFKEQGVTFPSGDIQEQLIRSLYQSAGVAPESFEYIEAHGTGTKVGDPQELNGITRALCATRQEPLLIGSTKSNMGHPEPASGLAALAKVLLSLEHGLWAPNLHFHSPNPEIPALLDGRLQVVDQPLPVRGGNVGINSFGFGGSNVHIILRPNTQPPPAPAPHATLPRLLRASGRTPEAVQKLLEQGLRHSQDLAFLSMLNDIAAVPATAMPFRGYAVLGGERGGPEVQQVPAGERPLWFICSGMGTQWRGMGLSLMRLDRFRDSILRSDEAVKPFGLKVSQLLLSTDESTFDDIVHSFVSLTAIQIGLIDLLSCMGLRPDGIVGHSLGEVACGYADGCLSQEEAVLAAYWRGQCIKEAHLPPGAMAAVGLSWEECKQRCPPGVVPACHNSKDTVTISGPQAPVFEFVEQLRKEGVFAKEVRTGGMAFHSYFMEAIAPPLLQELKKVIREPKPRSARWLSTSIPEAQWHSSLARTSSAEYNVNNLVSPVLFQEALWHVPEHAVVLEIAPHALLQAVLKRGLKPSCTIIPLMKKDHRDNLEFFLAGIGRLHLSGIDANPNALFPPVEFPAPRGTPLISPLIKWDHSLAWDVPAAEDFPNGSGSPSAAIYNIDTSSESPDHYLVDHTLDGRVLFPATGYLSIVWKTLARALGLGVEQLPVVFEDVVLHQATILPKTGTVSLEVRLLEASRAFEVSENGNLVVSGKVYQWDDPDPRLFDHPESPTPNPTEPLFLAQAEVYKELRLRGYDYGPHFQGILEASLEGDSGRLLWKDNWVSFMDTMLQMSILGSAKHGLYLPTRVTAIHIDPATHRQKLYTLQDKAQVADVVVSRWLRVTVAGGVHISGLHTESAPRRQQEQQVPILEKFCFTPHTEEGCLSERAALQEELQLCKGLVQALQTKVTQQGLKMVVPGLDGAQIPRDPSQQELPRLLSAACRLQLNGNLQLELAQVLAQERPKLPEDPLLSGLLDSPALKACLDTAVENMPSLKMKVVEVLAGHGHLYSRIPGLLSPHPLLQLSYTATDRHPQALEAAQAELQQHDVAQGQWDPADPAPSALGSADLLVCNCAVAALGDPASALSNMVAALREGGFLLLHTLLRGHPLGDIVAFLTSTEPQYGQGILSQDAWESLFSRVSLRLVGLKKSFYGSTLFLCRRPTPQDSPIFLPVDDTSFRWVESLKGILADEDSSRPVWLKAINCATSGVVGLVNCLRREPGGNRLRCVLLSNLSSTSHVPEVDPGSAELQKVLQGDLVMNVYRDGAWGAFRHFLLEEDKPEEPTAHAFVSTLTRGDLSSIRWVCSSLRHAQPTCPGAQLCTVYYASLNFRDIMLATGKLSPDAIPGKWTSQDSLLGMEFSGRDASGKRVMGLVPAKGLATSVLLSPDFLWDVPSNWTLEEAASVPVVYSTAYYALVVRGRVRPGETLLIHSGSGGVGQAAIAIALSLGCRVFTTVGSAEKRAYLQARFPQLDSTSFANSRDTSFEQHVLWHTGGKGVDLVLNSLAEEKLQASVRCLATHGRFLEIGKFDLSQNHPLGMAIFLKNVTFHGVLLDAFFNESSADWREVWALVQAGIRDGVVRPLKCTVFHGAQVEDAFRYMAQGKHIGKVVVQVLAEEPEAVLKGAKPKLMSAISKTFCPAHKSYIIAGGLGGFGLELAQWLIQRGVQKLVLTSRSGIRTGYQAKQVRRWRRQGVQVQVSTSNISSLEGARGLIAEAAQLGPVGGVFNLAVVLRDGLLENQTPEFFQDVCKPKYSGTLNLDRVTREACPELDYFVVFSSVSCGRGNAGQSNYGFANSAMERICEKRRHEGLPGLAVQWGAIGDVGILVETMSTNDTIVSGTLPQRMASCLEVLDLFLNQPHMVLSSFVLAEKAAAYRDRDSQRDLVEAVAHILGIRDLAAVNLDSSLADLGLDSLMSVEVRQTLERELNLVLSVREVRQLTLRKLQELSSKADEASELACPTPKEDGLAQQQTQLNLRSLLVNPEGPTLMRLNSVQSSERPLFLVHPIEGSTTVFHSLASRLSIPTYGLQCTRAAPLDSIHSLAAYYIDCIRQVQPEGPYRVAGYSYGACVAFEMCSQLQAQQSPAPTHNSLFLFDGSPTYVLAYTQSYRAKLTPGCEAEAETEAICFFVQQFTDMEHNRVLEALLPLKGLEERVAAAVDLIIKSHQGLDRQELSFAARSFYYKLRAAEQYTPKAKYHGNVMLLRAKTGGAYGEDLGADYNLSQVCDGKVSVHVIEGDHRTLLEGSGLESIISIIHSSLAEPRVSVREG

For the compound `O=C(Oc1ccc(/C=C/c2cccc(OC(=O)c3cc(O)c(O)c(O)c3)c2)cc1)c1cc(O)c(O)c(O)c1`, the figures for the “Ratio IC50” value in data set [1], in [14] and in data set [19] were 2.2, 5.3 and 3, respectively. For the same compound, the IC50 in data set [2] amounted to 1.28 µM; in data set [9] it was 2.3 µM; in data set [17], 3.1 µM. Also, the Ratio in data set [3] amounted to 0.53; in data set [4] it was 0.29; in [8], 15; in [10] it was 0.86; in [11] it was 0.11; in data set [12] it was 0.12. The Ratio in [15] is 0.08; in data set [16] it was 0.38 to 0.39; in data set [18], 0.57; in data set [20], 0.52. For the same compound, the result in data set [5] was Active. For the same compound, the inhibition entry in data set [6] is “Dose-dependent effect”. In data set [7], the inhibition at 25 µM is > 50%. Besides, the inhibition entry in data set [13] is “inactive”.

With `O=C(Oc1ccc(/C=C/c2ccc(OC(=O)c3cc(O)c(O)c(O)c3)cc2)cc1)c1cc(O)c(O)c(O)c1`, the “Ratio IC50” value is recorded as 1.5 in [1], 5.2 in data set [14] and 2.4 in data set [19]. The IC50 in data set [2] was found to be 0.97 µM; in data set [9] it was 2.1 µM; in [17] it was 3.3 µM. Also, the Ratio is 0.88 in data set [3]; 0.2 in [4]; 6 to 15 in data set [8]; 0.92 in data set [10]; 0.01 in [11]; 0.18 in data set [12]. Further, the Ratio was 0.04 in data set [15], 0.11 to 0.24 in [16], 0.09 in data set [18] and 0.34 in data set [20]. In addition, the result in [5] was Active. Besides, the inhibition entry in [6] is “Dose-dependent effect”. Further, the inhibition at 25 µM in [7] was > 50%. In [13], the inhibition result was “inactive”.
